In brackets after ≈: the same amount, converted by molar mass.
Legend:
Schaalia meyeri [1] = assay: Antimicrobial activity against Actinomyces meyeri assessed as percent susceptible isolates after 48 hrs by agar dilution method; format: functional
Prevotella buccae [2] = assay: Antimicrobial activity against Prevotella buccae assessed as percent resistant isolates after 48 hrs by agar dilution method; format: functional, Segatella buccae
Outline: (§1)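 CLSI agar dilution on recent Korean clinical anaerobe isolates. Inoculum 10^5 CFU per spot by replicator. Plates incubated in an anaerobic chamber at 37°C for 48 h. For piperacillin plus tazobactam, tazobactam was held constant at 4 μg/ml. Resistance and susceptibility rates derived from MICs.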

Finegoldia magna [3] = assay: Antimicrobial activity against Finegoldia magna assessed as percent resistant isolates after 48 hrs by agar dilution method; format: functional; outline: as §1
Parvimonas micra [4] = assay: Antimicrobial activity against Peptostreptococcus micros after 48 hrs by agar dilution method; format: functional
Outline: (§2)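 CLSI agar dilution (M11-A7); inoculum 10^5 CFU applied by replicator; plates incubated anaerobically 48 h at 37°C. For piperacillin-tazobactam, tazobactam held constant at 4 μg/ml.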

Bacteroides ovatus [5] = assay: Antimicrobial activity against Bacteroides ovatus assessed as percent resistant isolates after 48 hrs by agar dilution method; format: functional; outline: as §1
Phocaeicola vulgatus [6] = assay: Antimicrobial activity against Bacteroides vulgatus assessed as percent susceptible isolates after 48 hrs by agar dilution method; format: functional
[7] = tested on: Peptoniphilus asaccharolyticus; assay: Antimicrobial activity against Peptoniphilus asaccharolyticus assessed as percent resistant isolates after 48 hrs by agar dilution method; format: functional; outline: as §1
Prevotella bivia [8] = assay: Antimicrobial activity against Prevotella bivia assessed as percent susceptible isolates after 48 hrs by agar dilution method; format: functional; outline: as §2
Fusobacterium nucleatum = assay: Antimicrobial activity against Fusobacterium nucleatum after 48 hrs by agar dilution method; format: functional; outline: as §2
Prevotella buccae [9] = assay: Antimicrobial activity against Prevotella buccae after 48 hrs by agar dilution method; format: functional; settings: Segatella buccae; outline: as §2
Actinomyces naeslundii [10] = assay: Antimicrobial activity against Actinomyces naeslundii assessed as percent susceptible isolates after 48 hrs by agar dilution method; format: functional
[11] = tested on: Parabacteroides distasonis; assay: Antimicrobial activity against Bacteroides distasonis assessed as percent susceptible isolates after 48 hrs by agar dilution method; format: functional
Hoylesella oralis = assay: Antimicrobial activity against Prevotella oralis assessed as percent susceptible isolates after 48 hrs by agar dilution method; format: functional
Outline: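 CLSI agar dilution MIC testing of clinical isolates. 10^5 CFU spotted by replicator, plates incubated 48 h at 37°C in an anaerobic chamber. Susceptibility rates derived from the MICs.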

Schaalia meyeri [12] = assay: Antimicrobial activity against Actinomyces meyeri assessed as percent resistant isolates after 48 hrs by agar dilution method; format: functional; outline: as §1
Prevotella intermedia [13] = assay: Antimicrobial activity against Prevotella intermedia assessed as percent susceptible isolates after 48 hrs by agar dilution method; format: functional; outline: as §2
[14] = tested on: Bacteroides thetaiotaomicron; assay: Antimicrobial activity against Bacteroides thetaiotaomicron assessed as percent susceptible isolates after 48 hrs by agar dilution method; format: functional
Finegoldia magna [15] = assay: Antimicrobial activity against Finegoldia magna assessed as percent susceptible isolates after 48 hrs by agar dilution method; format: functional; outline: as §2
[16] = tested on: Porphyromonas asaccharolytica; assay: Antimicrobial activity against Porphyromonas asaccharolytica after 48 hrs by agar dilution method; format: functional; outline: as §2
Parvimonas micra [17] = assay: Antimicrobial activity against Peptostreptococcus micros assessed as percent susceptible isolates after 48 hrs by agar dilution method; format: functional; outline: as §1
Bacteroides caccae [18] = assay: Antimicrobial activity against Bacteroides caccae assessed as percent susceptible isolates after 48 hrs by agar dilution method; format: functional
[19] = tested on: Parabacteroides distasonis; assay: Antimicrobial activity against Bacteroides distasonis assessed as percent resistant isolates after 48 hrs by agar dilution method; format: functional; outline: as §1
Phocaeicola vulgatus [20] = assay: Antimicrobial activity against Bacteroides vulgatus assessed as percent resistant isolates after 48 hrs by agar dilution method; format: functional; outline: as §1
Schaalia meyeri [21] = assay: Antimicrobial activity against Actinomyces meyeri after 48 hrs by agar dilution method; format: functional
Outline: (§3)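 MICs on clinical anaerobe isolates by the CLSI agar dilution method. Inoculum of 10^5 CFU applied with a Steers replicator. Plates incubated 48 h at 37°C in an anaerobic chamber.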

Schaalia odontolytica [22] = assay: Antimicrobial activity against Actinomyces odontolyticus assessed as percent resistant isolates after 48 hrs by agar dilution method; format: functional; outline: as §1
Finegoldia magna [23] = assay: Antimicrobial activity against Finegoldia magna after 48 hrs by agar dilution method; format: functional; outline: as §2
[24] = tested on: Bacteroides thetaiotaomicron; assay: Antimicrobial activity against Bacteroides thetaiotaomicron after 48 hrs by agar dilution method; format: functional; outline: as §3
Bacteroides caccae [25] = assay: Antimicrobial activity against Bacteroides caccae after 48 hrs by agar dilution method; format: functional; outline: as §3
Actinomyces naeslundii [26] = assay: Antimicrobial activity against Actinomyces naeslundii assessed as percent resistant isolates after 48 hrs by agar dilution method; format: functional; outline: as §1
Fusobacterium necrogenes = assay: Antimicrobial activity against Fusobacterium necrogenes after 48 hrs by agar dilution method; format: functional; outline: as §2
Eubacterium sp. [27] = assay: Antimicrobial activity against Eubacterium sp. after 48 hrs by agar dilution method; format: functional; outline: as §2
Bacteroides fragilis = assay: Antimicrobial activity against Bacteroides fragilis assessed as percent resistant isolates after 48 hrs by agar dilution method; format: functional; outline: as §1
Bacteroides ovatus [28] = assay: Antimicrobial activity against Bacteroides ovatus after 48 hrs by agar dilution method; format: functional; outline: as §3
Actinomyces israelii [29] = assay: Antimicrobial activity against Actinomyces israelii after 48 hrs by agar dilution method; format: functional; outline: as §3
Fusobacterium varium = assay: Antimicrobial activity against Fusobacterium varium after 48 hrs by agar dilution method; format: functional; outline: as §2
Eggerthella lenta [30] = assay: Antimicrobial activity against Eubacterium lentum assessed as percent susceptible isolates after 48 hrs by agar dilution method; format: functional; outline: as §2
Bifidobacterium sp. [31] = assay: Antimicrobial activity against Bifidobacterium sp. assessed as percent susceptible isolates after 48 hrs by agar dilution method; format: functional; outline: as §2
Prevotella bivia [32] = assay: Antimicrobial activity against Prevotella bivia assessed as percent resistant isolates after 48 hrs by agar dilution method; format: functional; outline: as §1
Clostridium perfringens = assay: Antimicrobial activity against Clostridium perfringens assessed as percent susceptible isolates after 48 hrs by agar dilution method; format: functional
Schaalia odontolytica [33] = assay: Antimicrobial activity against Actinomyces odontolyticus after 48 hrs by agar dilution method; format: functional; outline: as §3
Clostridioides difficile = assay: Antimicrobial activity against Clostridium difficile assessed as percent susceptible isolates after 48 hrs by agar dilution method; format: functional
Actinomyces israelii [34] = assay: Antimicrobial activity against Actinomyces israelii assessed as percent susceptible isolates after 48 hrs by agar dilution method; format: functional
[35] = tested on: Peptoniphilus asaccharolyticus; assay: Antimicrobial activity against Peptoniphilus asaccharolyticus after 48 hrs by agar dilution method; format: functional; outline: as §2
Bifidobacterium sp. [36] = assay: Antimicrobial activity against Bifidobacterium sp. assessed as percent resistant isolates after 48 hrs by agar dilution method; format: functional; outline: as §1
[37] = tested on: Bacteroides thetaiotaomicron; assay: Antimicrobial activity against Bacteroides thetaiotaomicron assessed as percent resistant isolates after 48 hrs by agar dilution method; format: functional; outline: as §1
Eggerthella lenta [38] = assay: Antimicrobial activity against Eubacterium lentum assessed as percent resistant isolates after 48 hrs by agar dilution method; format: functional; outline: as §1
Anaerococcus prevotii = assay: Antimicrobial activity against Anaerococcus prevotii assessed as percent susceptible isolates after 48 hrs by agar dilution method; format: functional
Eubacterium sp. [39] = assay: Antimicrobial activity against Eubacterium sp. assessed as percent resistant isolates after 48 hrs by agar dilution method; format: functional; outline: as §1
Prevotella intermedia [40] = assay: Antimicrobial activity against Prevotella intermedia after 48 hrs by agar dilution method; format: functional; outline: as §2

O=C(N[C@H](CO)[C@H](O)c1ccc([N+](=O)[O-])cc1)C(Cl)Cl [CHLORAMPHENICOL]
Activity (Schaalia meyeri [1]): 92% | Activity (Prevotella buccae [2]): 0% | Activity (Finegoldia magna [3]): 0% | MIC50 (Parvimonas micra [4]): 2 µg/mL (≈ 6.19 µM) | MIC90 (Parvimonas micra [4]): 2 µg/mL (≈ 6.19 µM) | Activity (Bacteroides ovatus [5]): 0% | Activity (Phocaeicola vulgatus [6]): 98% | Activity [7]: 0% | Activity (Prevotella bivia [8]): 100% | MIC (Fusobacterium nucleatum): 0.13 µg/mL (≈ 0.402 µM) | MIC50 (Prevotella buccae [9]): 4 µg/mL (≈ 12.4 µM) | MIC90 (Prevotella buccae [9]): 8 µg/mL (≈ 24.8 µM) | Activity (Actinomyces naeslundii [10]): 92% | Activity [11]: 98% | Activity (Hoylesella oralis): 100% | Activity (Schaalia meyeri [12]): 0% | Activity (Prevotella intermedia [13]): 100% | Activity [14]: 98% | Activity (Finegoldia magna [15]): 100% | MIC [16]: 0.13 µg/mL (≈ 0.402 µM) | Activity (Parvimonas micra [17]): 0% | Activity (Bacteroides caccae [18]): 98% | Activity [19]: 0% | Activity (Phocaeicola vulgatus [20]): 0% | MIC (Schaalia meyeri [21]): 1 µg/mL (≈ 3.09 µM) | MIC50 (Schaalia meyeri [21]): 1 µg/mL (≈ 3.09 µM) | MIC90 (Schaalia meyeri [21]): 2 µg/mL (≈ 6.19 µM) | Activity (Schaalia odontolytica [22]): 0% | MIC50 (Finegoldia magna [23]): 4 µg/mL (≈ 12.4 µM) | MIC90 (Finegoldia magna [23]): 4 µg/mL (≈ 12.4 µM) | MIC [24]: 4 µg/mL (≈ 12.4 µM) | MIC50 [24]: 4 µg/mL (≈ 12.4 µM) | MIC90 [24]: 8 µg/mL (≈ 24.8 µM) | MIC (Bacteroides caccae [25]): 4 µg/mL (≈ 12.4 µM) | MIC50 (Bacteroides caccae [25]): 4 µg/mL (≈ 12.4 µM) | MIC90 (Bacteroides caccae [25]): 8 µg/mL (≈ 24.8 µM) | Activity (Actinomyces naeslundii [26]): 0% | MIC (Fusobacterium necrogenes): 0.13 µg/mL (≈ 0.402 µM) | MIC (Eubacterium sp. [27]): 1 µg/mL (≈ 3.09 µM) | MIC50 (Eubacterium sp. [27]): 1 µg/mL (≈ 3.09 µM) | MIC90 (Eubacterium sp. [27]): 2 µg/mL (≈ 6.19 µM) | Activity (Bacteroides fragilis): 0% | MIC (Bacteroides ovatus [28]): 4 µg/mL (≈ 12.4 µM) | MIC50 (Bacteroides ovatus [28]): 4 µg/mL (≈ 12.4 µM) | MIC90 (Bacteroides ovatus [28]): 8 µg/mL (≈ 24.8 µM) | MIC (Actinomyces israelii [29]): 1 µg/mL (≈ 3.09 µM) | MIC50 (Actinomyces israelii [29]): 1 µg/mL (≈ 3.09 µM) | MIC90 (Actinomyces israelii [29]): 2 µg/mL (≈ 6.19 µM) | MIC (Fusobacterium varium): 0.13 µg/mL (≈ 0.402 µM) | Activity (Eggerthella lenta [30]): 92% | Activity (Bifidobacterium sp. [31]): 92% | Activity (Prevotella bivia [32]): 0% | Activity (Clostridium perfringens): 100% | MIC (Schaalia odontolytica [33]): 1 µg/mL (≈ 3.09 µM) | MIC50 (Schaalia odontolytica [33]): 1 µg/mL (≈ 3.09 µM) | MIC90 (Schaalia odontolytica [33]): 2 µg/mL (≈ 6.19 µM) | Activity (Clostridioides difficile): 83% | Activity (Actinomyces israelii [34]): 92% | MIC50 [35]: 2 µg/mL (≈ 6.19 µM) | MIC90 [35]: 4 µg/mL (≈ 12.4 µM) | Activity (Bifidobacterium sp. [36]): 0% | Activity [37]: 0% | Activity (Eggerthella lenta [38]): 0% | Activity (Anaerococcus prevotii): 93% | Activity (Eubacterium sp. [39]): 0% | MIC (Prevotella intermedia [40]): 0.5 µg/mL (≈ 1.55 µM) | MIC50 (Prevotella intermedia [40]): 0.5 µg/mL (≈ 1.55 µM) | MIC90 (Prevotella intermedia [40]): 1 µg/mL (≈ 3.09 µM)

Source: ChEMBL document CHEMBL1671716, “Antimicrobial susceptibility patterns for recent clinical isolates of anaerobic bacteria in South Korea” (2010)
